Values joined by “and” are separate entries in the source; they are usually repeats but may differ in a detail not shown here. Equal entries are not always repeated. Active and inactive are the calls of the source.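 The calls were made as follows: active = compounds lowering cell viability with a fitted IC50 within ten times their top tested dose; inconclusive = flat viability loss of 30 to 70 percent, or poor fit; inactive = the rest.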

This is an account of results in PubChem BioAssay AID493249 (Broad Institute, 2011).

Assay [1] is described as follows: toxicity in U2OS HRE-luc reporter cells, dose response, cytotoxicity control for HIF pathway activator project, cell-based, dry powder, set 7 (AID 493249). Particulars: U2OS HRE-luc cells, viability toxicity counter-screen, CellTiter-Glo; at 38 µM (top of the series). Put shortly: (§1)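 System – human osteosarcoma U2OS cells stably expressing 3×HRE-luciferase reporter · Quantity – 6,000 cells/well · Medium – phenol red-free DMEM, 10% FBS, no hygromycin · Compound – 8-point 3-fold dilution series, 7.5 mM top stock · Incubation – 24 h plating plus 24 h compound treatment · Measured by – CellTiter-Glo luminescence for cell viability · Measure – compound toxicity as loss of cell viability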

In assay [2] the test system is U2OS HRE-luc cells, viability toxicity counter-screen, CellTiter-Glo. Described as above. The method, boiled down:
as §1

`OCCCNc1nc(-c2ccccn2)nnc1-c1ccccc1`: in assay [1], the activity change, negative = toxicity is 4.98% (inactive). `c1ccc(-c2nnc(-c3ccccn3)nc2NCc2ccccn2)cc1`: the IC50 in assay [2] is > 38 µM (inactive).

Take `O=C(Nc1cnc2ccccc2c1)c1cc(-c2ccccc2)on1`: the activity change, negative = toxicity in assay [1] is 0.164% (inactive). Still for that read-out and setting: under `Clc1cccc(CNc2nc(-c3ccccn3)nnc2-c2ccccc2)c1` stands 2.17% (inactive). For `Cn1c(-c2ccccc2)cnc1Nc1nc(-c2ccccn2)nnc1-c1ccccc1`, the IC50 in assay [2] is 34.8 µM.

As to `c1ccc(CCNc2nc(-c3ccccn3)nnc2-c2ccccc2)cc1`, in assay [1], the activity change, negative = toxicity was -5.99% (inactive). On to `c1ccc(-c2csc(Nc3nc(-c4ccccn4)nnc3-c3ccccc3)n2)cc1`, for which the IC50 in assay [2] was > 38 µM (inactive). Turning to `c1ccc(-c2nnc(-c3ccccn3)nc2NCC2CCCCC2)cc1`, the activity change, negative = toxicity in assay [1] was -26% (inactive). The same measure, in the same setting: under `CC(Nc1nc(-c2ccccn2)nnc1-c1ccccc1)c1ccccc1` (centres undefined) stands 0.427% (inactive); under `c1ccc(-c2nnc(-c3ccccn3)nc2NCCc2ccccn2)cc1`, 4.22% (inactive). Take `c1ccc(-c2nnc(-c3ccccn3)nc2Nc2nc3ccccc3s2)cc1`: the IC50 in assay [2] is > 38 µM (inactive). As to `O=C(Nc1nnc(-c2ccccc2)s1)c1cc(-c2ccccc2)on1`, in assay [1], the activity change, negative = toxicity is -7.07% (inactive). For the compound `c1ccc(-c2nnc(-c3ccccn3)nc2N2CCC(N3CCOCC3)CC2)cc1`, the IC50 in assay [2] was > 38 µM (inactive). On to `Cc1cccc(CNC(=O)c2cc(-c3ccccc3)on2)c1`, for which, in assay [1], the activity change, negative = toxicity is -1.11% (inactive). Same read-out and setting: under `Cc1ccc(NC(=O)c2cc(-c3ccccc3)on2)cn1` stands -11.1% (inactive). On to `OCC1CCN(c2nc(-c3ccccn3)nnc2-c2ccccc2)CC1`, for which the activity change, negative = toxicity in assay [1] was -13.9% (inactive).

As to `Cc1ccc(CNc2nc(-c3ccccn3)nnc2-c2ccccc2)cc1`, the activity change, negative = toxicity in assay [1] was -15.4% (inactive).

For `O=C(NCCCN1CCOCC1)c1cc(-c2ccccc2)on1`, the activity change, negative = toxicity in assay [1] was 0.736% (inactive).

In the case of `COc1ccccc1N1CCN(Cc2ccc(O)c3ncccc23)CC1`, the activity change, negative = toxicity in assay [1] was -18.6% (inactive). For `O=C(NCC1CC1)c1cc(-c2ccccc2)on1`, the activity change, negative = toxicity in assay [1] was -6.03% (inactive).

As for `CCCCNC(=O)c1cc(-c2ccccc2)on1`, the activity change, negative = toxicity in assay [1] was -11.5% (inactive). Still for that read-out and setting: as for `COc1ccc(CNc2nc(-c3ccccn3)nnc2-c2ccccc2)cc1`, the figure is -2.05% (inactive); as for `O=C(NCCCO)c1cc(-c2ccccc2)on1`, -3.27% (inactive); as for `O=C(Nc1ncc(-c2ccccc2)o1)c1cc(-c2ccccc2)on1`, 1.41% (inactive). Same read-out and setting: as for `O=C(Nc1ccc2ccccc2n1)c1cc(-c2ccccc2)on1`, the figure is 9.02% (inactive); as for `c1ccc(-c2nnc(-c3ccccn3)nc2NCCCN2CCOCC2)cc1`, 11% (inactive); as for `COc1cccc(CNc2nc(-c3ccccn3)nnc2-c2ccccc2)c1`, -14.9% (inactive). The same measure, in the same setting: as for `Cc1cccc(NC(=O)c2cc(-c3ccccc3)on2)n1`, the figure is -0.352% (inactive); as for `c1ccc(-c2nnc(-c3ccccn3)nc2NCCN2CCOCC2)cc1`, -9.28% (inactive). On to `O=C(NCCN1CCCCC1)c1cc(-c2ccccc2)on1`, for which, in assay [2], the IC50 is > 38 µM (inactive). For `O=C(NCCCCO)c1cc(-c2ccccc2)on1`, the activity change, negative = toxicity in assay [1] was -16.3% (inactive).

`Oc1ccc(CN2CCc3ccccc3C2)c2cccnc12`: in assay [1], the activity change, negative = toxicity was -16.2% (inactive). On the same count and under the same terms, under `c1ccc(-c2nnc(-c3ccccn3)nc2NCC2CCOCC2)cc1` stands 20.8% (inactive); under `CC(C)(C)CCNC(=O)c1cc(-c2ccccc2)on1`, -7.02% (inactive).

Regarding `Cc1cccc(CNc2nc(-c3ccccn3)nnc2-c2ccccc2)c1`, the activity change, negative = toxicity in assay [1] is -16.7% (inactive).

Take `C[C@@H](Nc1nc(-c2ccccn2)nnc1-c1ccccc1)c1ccccc1`: in assay [1], the activity change, negative = toxicity was -13.6% (inactive). Regarding `c1ccc(-c2cccc(CNc3nc(-c4ccccn4)nnc3-c3ccccc3)c2)cc1`, the activity change, negative = toxicity in assay [1] was -2.36% (inactive). Still for that read-out and setting: under `O=C(Nc1ncc2ccccc2n1)c1cc(-c2ccccc2)on1` stands -4.1% (inactive). `c1ccc(-c2nnc(-c3ccccn3)nc2NCc2cccnc2)cc1`: the activity change, negative = toxicity in assay [1] was 40.2% (inactive). Still for that read-out and setting: as for `Cc1ccccc1CNc1nc(-c2ccccn2)nnc1-c1ccccc1`, the figure is -17.6% (inactive). Take `Cc1cccc(Nc2nc(-c3ccccn3)nnc2-c2ccccc2)n1`: in assay [1], the activity change, negative = toxicity is -12.6% (inactive). Take `c1ccc(-c2nnc(-c3ccccn3)nc2N2CCN(c3ccncc3)CC2)cc1`: the IC50 in assay [2] is > 38 µM (inactive). On the same count and under the same terms, under `O=C(c1cc(-c2ccccc2)on1)N1CCN(c2ccncc2)CC1` stands > 38 µM (inactive). For the compound `c1ccc(-c2nnc(-c3ccccn3)nc2N2CCC(c3ccccc3)C2)cc1` (centres undefined), the activity change, negative = toxicity in assay [1] was -24.1% (inactive). Same read-out and setting: under `CN1CCN(C(=O)c2cc(-c3ccccc3)on2)CC1` stands 3.42% (inactive). Same read-out and setting: under `C=CCNc1nc(-c2ccccn2)nnc1-c1ccccc1` stands 3.09% (inactive).

`O=C(NCCN1CCOCC1)c1cc(-c2ccccc2)on1`: the activity change, negative = toxicity in assay [1] was -16.1% (inactive). Same read-out and setting: as for `Oc1ccc(CNC2Cc3ccccc3C2)c2cccnc12`, the figure is 0.726% (inactive); as for `O=C(NC1Cc2ccccc2C1)c1cc(-c2ccccc2)on1`, -13.3% (inactive). On the same count and under the same terms, under `CC(C)(C)OC(=O)N1CCN(Cc2ccc(O)c3ncccc23)CC1` stands 6.17% (inactive); under `O=C(NCc1ccccc1)c1cc(-c2ccccc2)on1`, -7.7% (inactive).

Regarding `Cc1ccc(CNC(=O)c2cc(-c3ccccc3)on2)cc1`, the activity change, negative = toxicity in assay [1] was 1.57% (inactive). On the same count and under the same terms, as for `O=C(NC1CCc2ccccc2C1)c1cc(-c2ccccc2)on1` (centres undefined), the figure is -10.6% (inactive).

As to `CC1CN(Cc2ccc(O)c3ncccc23)CC(C)O1` (centres undefined), the IC50 in assay [2] was > 38 µM (inactive). `O=C(Nc1nc(-c2ccccc2)cs1)c1cc(-c2ccccc2)on1`: in assay [1], the activity change, negative = toxicity is 13.9% (inactive). As to `O=C(c1cc(-c2ccccc2)on1)N1CCC(CO)CC1`, the activity change, negative = toxicity in assay [1] is 1.17% (inactive). Same read-out and setting: as for `CC(C)(C)CCNc1nc(-c2ccccn2)nnc1-c1ccccc1`, the figure is -13% (inactive) and -32.8% (inactive); as for `O=C(c1cc(-c2ccccc2)on1)N1CCC(N2CCOCC2)CC1`, -9.91% (inactive); as for `CN(C)c1nc(-c2ccccn2)nnc1-c1ccccc1`, 2.11% (inactive). The same measure, in the same setting: as for `Cn1c(-c2ccccc2)cnc1NC(=O)c1cc(-c2ccccc2)on1`, the figure is -8.92% (inactive).

As for `O=C(c1cc(-c2ccccc2)on1)N1CCC(N2CCCC2)CC1`, the activity change, negative = toxicity in assay [1] is -8.3% (inactive). Still for that read-out and setting: as for `Oc1ccc(CNC2CCc3ccccc32)c2cccnc12` (centres undefined), the figure is -17.9% (inactive); as for `O=C(NCCCn1ccnc1)c1cc(-c2ccccc2)on1`, -7.78% (inactive); as for `Cn1c(NC(=O)c2cc(-c3ccccc3)on2)nc2ccccc21`, -0.865% (inactive). Consider `c1ccc(-c2cnc(Nc3nc(-c4ccccn4)nnc3-c3ccccc3)s2)cc1`, for which the activity change, negative = toxicity in assay [1] is 1.53% (inactive). Same read-out and setting: under `Cc1ccccc1CNC(=O)c1cc(-c2ccccc2)on1` stands -4.19% (inactive).

Take `Oc1ccc(CN2CCC3CCCCC3C2)c2cccnc12` (centres undefined): the IC50 in assay [2] was > 38 µM (inactive). For `c1ccc(-c2nnc(Nc3nc(-c4ccccn4)nnc3-c3ccccc3)s2)cc1`, in assay [2], the IC50 is > 38 µM (inactive).

For `Oc1ccc(CN2CCC(Cc3ccccc3)CC2)c2cccnc12`, the activity change, negative = toxicity in assay [1] was -14.5% (inactive). Still for that read-out and setting: as for `c1ccc(-c2nnc(-c3ccccn3)nc2NCC2CC2)cc1`, the figure is 8.28% (inactive); as for `O=C(NCC1CCCCC1)c1cc(-c2ccccc2)on1`, 0.869% (inactive); as for `O=C(c1cc(-c2ccccc2)on1)N1CCc2cccnc21`, -7.75% (inactive). Still for that read-out and setting: as for `CN1CCN(c2nc(-c3ccccn3)nnc2-c2ccccc2)CC1`, the figure is -13.4% (inactive); as for `c1ccc(-c2nnc(-c3ccccn3)nc2N2CCC(C3CCCCC3)C2)cc1` (centres undefined), 14.5% (inactive); as for `O=C(Nc1nc2ccccc2s1)c1cc(-c2ccccc2)on1`, -1.46% (inactive). Same read-out and setting: under `O=C(Nc1cn2ccccc2n1)c1cc(-c2ccccc2)on1` stands -3.68% (inactive); under `CN(C)CCNC(=O)c1cc(-c2ccccc2)on1`, 14.4% (inactive); under `OCC1CCN(Cc2ccc(O)c3ncccc23)CC1`, -25% (inactive). With `N#CC1(c2ccccc2)CCN(Cc2ccc(O)c3ncccc23)CC1`, the activity change, negative = toxicity in assay [1] was 7.2% (inactive).
